# NALP3 yeast inh = NALP3 inflammasome inhibitors in reconstituted yeast, primary screen, luminescence, uHTS; Yeast reconstituted NLRP3/ASC/caspase-1, beta-gal luminescence, 24 h; inhibition, % at 10 µM; actives 0.39% (n = 330,000); AID 2825, 2010;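 active = inhibition of 50% or more; inactive = inhibition below 50%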;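 also: plate controls were induced DMSO wells for no effect and uninduced yeast grown without galactose for full effect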
# Calb FLC = C. albicans growth inhibition with fluconazole, primary screen, CaCi-2 strain, Alamar Blue fluorescence; C. albicans CaCi-2 + fluconazole, 48 h; AID 1979, 2009; growth inhibition, % (no concentration beside the values); actives 0.57% (n = 300,000);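 active = growth inhibition above about 58% in most replicates, limit read from the data, passing the limit was not always enough; inconclusive = exactly half the replicates above a set limit; inactive = most replicates below a set limit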;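 also: all wells also contain fluconazole at 8 µg/ml as a sub-toxic cotreatment; 0% = median of DMSO wells and 100% = median of geldanamycin control wells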
# NALP1 inh = NALP1 inflammasome inhibitors in reconstituted yeast, colorimetric, S. cerevisiae, triplicate retest. S. cerevisiae NALP1/ASC/caspase-1 growth, X-gal OD620, 72 h. inhibition, % at 10 µM. actives 0.61% (n = 280,000). AID 2071, 2009; in the data active = inhibition mostly above about 24%, no sharp cut-off; inactive = mostly below about 32%
# ALR H2O2 inh = inhibitors of human ALR sulfhydryl oxidase, primary screen, biochemical, H2O2 detection, HRP-luminol luminescence, single point; FAD-linked sulfhydryl oxidase ALR (Homo sapiens), P55789; purified ALR, DTT oxidation; inhibition, % (test concentration not listed); actives 3.8% (n = 290,000);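 active = mean replicate inhibition above about 79%, with every replicate also reaching it, limit read from the data; inconclusive = only one of the two criteria met; inactive = mean below limit and not every replicate reaching it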
# Target sequence (P55789 whole entry, looked up): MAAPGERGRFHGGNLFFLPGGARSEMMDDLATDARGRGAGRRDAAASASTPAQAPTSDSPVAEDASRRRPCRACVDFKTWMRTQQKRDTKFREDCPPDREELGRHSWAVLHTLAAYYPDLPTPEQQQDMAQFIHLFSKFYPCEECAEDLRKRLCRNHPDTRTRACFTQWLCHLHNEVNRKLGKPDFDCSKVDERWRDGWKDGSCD
# UCH37 inh = inhibitors of human UCH37 deubiquitinase, primary screen, biochemical, Ub-AMC cleavage, fluorescence. inhibition, % (concentration not given with the values). actives 0.33% (n = 330,000). purified proteasome/UCH37;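 active = mean inhibition over replicate wells above about 20%, limit read from the data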;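 also: 0% = compound-free wells with enzyme and 100% = wells lacking proteasome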
# Target sequence (Q9Y5K5 whole entry, looked up): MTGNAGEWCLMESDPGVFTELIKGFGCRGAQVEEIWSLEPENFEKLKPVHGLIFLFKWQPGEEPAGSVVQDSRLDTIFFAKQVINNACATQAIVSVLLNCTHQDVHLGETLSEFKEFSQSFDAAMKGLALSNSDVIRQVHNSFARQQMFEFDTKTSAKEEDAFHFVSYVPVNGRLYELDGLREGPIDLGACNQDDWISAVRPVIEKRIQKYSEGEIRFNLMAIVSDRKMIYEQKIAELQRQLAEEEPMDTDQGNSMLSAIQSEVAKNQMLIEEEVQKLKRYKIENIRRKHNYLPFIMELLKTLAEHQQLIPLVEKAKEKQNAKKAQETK
#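 system = Proteasome-associated human UCH37 deubiquitinase | amount = 0.15 nM proteasome as dispensed | medium = pH 7.4 Tris-HCl (50 mM) with ovalbumin, ATP-MgCl2, DTT | incubation = 30 min preincubation with enzyme, 25 min cleavage at room temperature | detection = AMC fluorescence 355/460 nm | read-out basis = percent inhibition | controls = no-proteasome and no-compound wells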
# ATG4B inhibitor = ATG4B protease inhibitors, primary screen, biochemical, fluorescence, uHTS | actives 0.51% (n = 340,000) | ATG4B cleavage of LC3-PLA2, NBD-HPC fluorescence, 1 h | AID 504462, 2011 | inhibition, % at 8.33 µM | Cysteine protease ATG4B (Homo sapiens), Q9Y4P1; in the data active = inhibition above about 40%
# Active calls of the source: *; u = inconclusive; x = no result given. Only some compounds are listed: those with a hit (about 4.8% of all), similar ones and a draw of the others.
SMILES,NALP3 yeast inh,Calb FLC,NALP1 inh,ALR H2O2 inh,UCH37 inh,ATG4B inhibitor
O=C(NCc1ccc(C=NNC(=O)C(=O)Nc2ccccc2Br)o1)C(=O)Nc1ccccc1,x,x,x,x,5,x
COc1ccc(-c2nc(CS(=O)CC(=O)NC3CCCC(C)C3C)c(C)o2)cc1OC (configuration not stated),0,-17,0,99*,4,-6
COc1cccc(/C=N/N2CCOCC2)c1O,7,0,28,55,x,-4
COC(=O)c1ccccc1NC(=S)NC(=O)c1ccc(C)cc1,2,26,-26,66,-3,16
Cc1ccc(NC2CCCN(C(=O)c3snnc3C)C2)cc1C (configuration not stated),23,1,-28,99*,0,7
CN(C)c1ccc(/C=N/NC(=O)CCc2c[nH]c3ccccc23)cc1,-11,1,5,98*,x,-22
N#CC1=C(SCc2ccccc2)NC(=O)CC1c1ccco1 (configuration not stated),17,7,-4,100*,3,-2
Oc1ccc(/C=N/Nc2nc(N3CCCC3)nc(N3CCCC3)n2)cc1O,18,u,-16,99*,x,-12
Cc1ccc2[nH]c3c(c2c1)CCC3=O,17,5,-3,-5,-203,-5
CNC(CC(=O)c1ccc([N+](=O)[O-])cc1)C(Cl)(Cl)Cl (configuration not stated),x,x,115*,x,5,-3
O=CN1N=C(c2ccccc2)CC1c1ccccc1[N+](=O)[O-] (configuration not stated),17,-3,34,x,3,7
COCCn1c(-c2ccco2)nc2nc3ccccc3nc21,12,8,0,x,-444,-11
CC(=O)N(C)C1=C(O)c2ccccc2C(=O)C1=O,13,-2,9,-15,9,-7
COC(C/C=C\C(=O)COCc1ccccc1)OC,12,0,x,x,x,x
COC(=O)c1ccccc1NC(=S)NC(=O)c1ccc2c(c1)OCO2,2,63,-10,98*,-4,8
CC(C)OP(=O)(c1ccc(N(C)C)cc1)C(O)c1ccc(C(C)C)cc1 (configuration not stated),1,4,-2,-7,2,0
O=C(CSCc1cc(=O)[nH][nH]1)Nc1ccc(F)cc1,25,-4,5,14,-1,-6
NC(=O)C(=O)NN=Cc1c(F)c(F)c(F)c(F)c1F,x,x,x,x,6,x
O=C(NN1C(=O)c2cc(Br)ccc2NC1c1cc(Br)cc(Br)c1O)c1ccncc1 (configuration not stated),41,1,57*,10,2,10
CC(C)(C)NC(=S)N/N=C/c1cc(Br)c(O)c(Br)c1,6,76*,14,75,x,19
CCCCNC(=O)c1ccc(CS(=O)(=O)c2ccc(OC)cc2)o1,20,0,31,x,6,4
COc1ccc(N2C(=O)CS(=O)C(c3ccccc3)C2=O)cc1 (configuration not stated),21,17,-1,98*,0,10
COc1ccc(-c2csc(NC(=O)c3ccc(S(=O)(=O)N4CCc5ccccc5C4)cc3)n2)cc1,14,-13,31,-1,-27,12
Cc1ccc(NCC(=O)NN=Cc2ccc(-c3cccc(C(F)(F)F)c3)o2)cc1,x,x,x,x,4,x
O=C1CCc2cc(S(=O)(=O)NC(C(=O)NCc3cccnc3)c3ccccc3)ccc2N1 (configuration not stated),12,x,19,x,4,-3
SMILES,NALP3 yeast inh,Calb FLC,NALP1 inh,ALR H2O2 inh,UCH37 inh,ATG4B inhibitor
CCN(CC)CCn1c(N=Cc2cc(Br)ccc2O)nc2ccccc21,x,x,x,x,-2,x
COc1ccc(C(=O)N2CCCC(Nc3ccc(C)c(C)c3)C2)c(OC)n1 (configuration not stated),23,8,15,83*,5,9
COc1cc(C=NNC(=O)c2cc(C)n(-c3ccc(F)cc3)c2C)cc(OC)c1O,x,x,x,x,-4,x
O=c1[nH]cc(N=Cc2cc([N+](=O)[O-])ccc2O)c(=O)[nH]1,24,93*,0,-7,x,x
COc1ccc(Nc2nc(CN3CCOCC3)nc3sc4c(c23)CCC(C)C4)cc1OC (configuration not stated),8,0,23,-11,4,x
Cc1ccnc(SCC(=O)N2CCN(c3cccc(Cl)c3)CC2)n1,23,21,20,19,-1,-13
COc1ccc(C(C)=NNC(=O)c2ccc(CSc3nncn3C)cc2)cc1,x,x,x,x,6,x
CCOc1ccc(N=Nc2c(=O)[nH]n3c(=O)c4c([nH]c23)CCCC4)cc1,25,-4,12,68,25*,11
CCN1C(=O)/C(=C2/Sc3ccccc3N2CC)SC1=Nc1ncn[nH]1,x,x,x,x,3,x
O=C(O)CCc1ccc(-c2cccs2)n1CC1CCCO1 (configuration not stated),8,2,26,99*,-100,5
O=C(NN=Cc1sc(N2CCCCC2)nc1-c1cccs1)c1cccnc1,x,x,x,x,-2,x
N#CC(=NNc1ccc(F)cc1)C(=O)C1CC1,x,x,x,x,11,x
CC(C)Cc1c(O)nc(SCC(=O)N2CCCCCC2)[nH]c1=O,4,-5,-2,97*,5,7
CN(C)c1ccc(C=NN2CCN(Cc3ccccc3Cl)CC2)cc1,x,x,x,x,1,x
Cc1c(C(=O)O)c2cc(O)ccc2n1-c1ccccc1,10,-5,7,80*,-1,-11
Oc1ccc(-c2nccc(-c3cccs3)n2)cc1,15,-7,5,89*,1,-11
Cc1ccc(Nc2ccc(N)cc2S(=O)(=O)O)cc1,-1,19,8,100*,-25,-1
COc1ccccc1NC(=O)CSc1nncn1-c1ccccc1,12,-4,11,98*,4,-5
O=C(NN=Cc1cccnc1)c1ccccc1[N+](=O)[O-],x,x,x,x,-1,x
CN(C)c1cc(C(F)(F)F)nc(-c2ccccn2)n1,-11,4,30,-7,-5,5
COc1ccc(NC(=O)CSCC(=O)Nc2cccc3ncccc23)cc1,7,17,x,19,3,4
Cc1onc(-c2ccccc2)c1C(=O)NN=Cc1cc(Br)c(Br)o1,x,x,x,x,1,x
CCOC(=O)c1ccc(NC(=O)CSC(=S)N2CCOCC2)cc1,8,11,21,100*,1,-12
CN(C)c1ccc(CNC(=O)c2ccc(CNc3c(N4CCCCC4)c(=O)c3=O)cc2)cc1,4,-3,19,98*,5,10
COc1ccc(C)cc1NC(=O)c1cccc(C(=O)Nc2cc(C)ccc2OC)c1,24,-1,5,-8,0,6
CC1CN(C(=O)C(C)N2CCN(c3cccc(Cl)c3)CC2)CC(C)O1 (configuration not stated),-2,-19,-7,88*,0,1
CCCCc1c(C)nc2ccc(C(=O)OCC)cc2c1Cl,25,-3,18,97*,2,8
COc1ccc(-c2nc(SC(CC(=O)NCCN3CCOCC3)c3cccs3)n[nH]2)cc1 (configuration not stated),-2,12,-9,97*,6,-1

# Screening results deposited in PubChem BioAssay by several laboratories.
